Source: PubChem BioAssay
Rows were chosen to be rich in hits. Some 3.5% of all compounds tested hit in one or more screens of this group.
PAFAH2 inh = inhibitors of human PAFAH2 | Q99487 | recombinant PAFAH2, FP-rhodamine activity probe, fluorescence polarization | inhibition, % at 3.39 µM | 0.99% of 340,000 active;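 active = inhibition above the mean over all tested compounds plus 3 SD, cut at about 30% in these data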;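 also: inhibitors block probe labeling of enzyme so polarization drops; 0% = enzyme with DMSO and 100% = wells lacking PAFAH2 protein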
PREPL inhibitor = inhibits the human prolyl oligopeptidase-like enzyme. recombinant PREPL, fluorescence polarization activity-based probe. Q4J6C6. inhibition, % at 5.96 µM. 0.68% of 320,000 active; in the data active = inhibition above about 43%;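 also: 0% = enzyme with DMSO and 100% = wells lacking enzyme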
pPAFAH FP inh = inhibitors of human plasma PAF acetylhydrolase (pPAFAH); recombinant pPAFAH, FP-rhodamine probe fluorescence polarization; Q13093; AID 463082; 1.5% of 330,000 active; inhibition, % at 3.39 µM;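 active = inhibition above the mean inhibition across the screen plus 3 SD, cut at about 25% in these data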;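 also: inhibitors block binding of the rhodamine activity-based probe so polarization drops; 0% = enzyme with DMSO and 100% = wells lacking pPAFAH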
Apaf1 inhib = blocks human Apaf-1 apoptosome activity; O14727; reconstituted apoptosome caspase-3 activity, DEVD-Rh110 fluorescence; inhibition, % at 20 µM; 0.71% of 330,000 active; AID 489030; active = inhibition of at least 40% at 20 µM;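 also: plate controls were DMSO wells for no effect and DEVD-CHO caspase inhibitor wells for full effect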
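Material: cell-free apoptosome with Apaf-1, procaspase-3 and caspase-9; Buffer or medium: Hepes pH 7.5 with detergent and BSA; Reagent: cytochrome c trigger plus (Z-DEVD)2-Rh110 caspase-3 substrate; Times: compound with Apaf-1, dATP, procaspase-3 30 min, then 50 min reaction, room temperature; Technique: Rh110 fluorescence intensity.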
PAFAH1B2 inh = inhibitors of human PAFAH1B2. 1.2% of 340,000 active. AID 492953. recombinant PAFAH1B2, FP-rhodamine activity probe, fluorescence polarization. inhibition, % at 3.39 µM;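 active = inhibition above the mean of all tested compounds plus 3 SD, cut at about 24% in these data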;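 also: 0% = enzyme with DMSO and 100% = wells lacking PAFAH1B2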
Target sequence (P68402 whole entry, looked up): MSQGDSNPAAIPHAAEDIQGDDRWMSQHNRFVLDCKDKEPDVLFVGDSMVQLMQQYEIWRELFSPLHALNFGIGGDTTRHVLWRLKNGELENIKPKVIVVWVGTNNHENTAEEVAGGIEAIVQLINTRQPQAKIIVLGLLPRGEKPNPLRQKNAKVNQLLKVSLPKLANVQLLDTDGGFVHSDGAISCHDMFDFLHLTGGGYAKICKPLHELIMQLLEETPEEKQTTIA
PAFAH1B3 inh = inhibitors of human PAFAH1B3; Q15102; recombinant PAFAH1B3, FP-rhodamine probe, fluorescence polarization; inhibition, % at 3.39 µM; 0.28% of 340,000 active; AID 492972;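 active = inhibition above the screen-wide average of all tested compounds plus 3 SD, cut at about 25% in these data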;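 also: 0% = enzyme with DMSO only and 100% = wells lacking PAFAH1B3 protein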
Target sequence (Q15102 whole entry, looked up): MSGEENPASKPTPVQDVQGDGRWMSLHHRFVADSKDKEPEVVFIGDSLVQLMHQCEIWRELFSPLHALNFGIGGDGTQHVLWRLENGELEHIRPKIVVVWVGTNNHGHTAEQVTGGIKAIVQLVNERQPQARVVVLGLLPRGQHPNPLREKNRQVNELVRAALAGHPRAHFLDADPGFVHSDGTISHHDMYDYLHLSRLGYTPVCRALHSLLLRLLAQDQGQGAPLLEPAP
Apaf-1 inh conf2 = Apaf-1 inhibition, single-dose confirmed. shares compounds with Apaf1 inhib. reconstituted apoptosome, caspase-3 DEVD-Rh110 fluorescence. inhibition, % at 20 µM. 25% of 1,800 active. AID 504614;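 active = mean inhibition of at least 40% at 20 µM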;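 also: plate controls were DMSO wells for no effect and DEVD-CHO caspase inhibitor control wells for full effect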
Rh110 quench = Rh110 signal interference in Apaf-1 inhibitor counter-screen. activation (fluorescence interference), % at 20 µM. Rh110 fluorescence interference, quenched caspase reaction. AID 504615. shares compounds with Apaf1 inhib. 1,800 tested, under 10 active;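 active = signal rise of 40% or more at 20 µM, treated as a fluorescence artifact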
Apaf1 inh interf = Apaf-1 inhibitor counter-screen fluorescence artifact | fluorescence interference counterscreen, Apaf-1 assay format | shares compounds with Apaf1 inhib | AID 588538 | 460 tested, under 10 active | IC50, µM; call rule not given here
PAFAH2 FP conf = confirmation of human PAFAH2 inhibitors | shares compounds with PAFAH2 inh | recombinant PAFAH2, FP-rhodamine activity probe, fluorescence polarization | inhibition, % at 3.39 µM | 65% of 2,300 active | AID 493030;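 active = mean inhibition over three repeats above a set limit taken from the earlier primary screen, cut at about 30% in these data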;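 also: inhibitor blocks binding of rhodamine activity probe so polarization falls; 0% = enzyme with DMSO and 100% = wells lacking PAFAH2 protein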
PAFAH1B3 confirm = PAFAH1B3 (human) inhibition, confirmed. inhibition, % at 3.39 µM. AID 493032. shares compounds with PAFAH1B3 inh. 30% of 390 active. recombinant PAFAH1B3, FP-Rh activity-based probe, fluorescence polarization;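 active = average inhibition over triplicate runs above the hit cutoff set in the earlier primary screen, cut at about 25% in these data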;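 also: 0% = enzyme with DMSO and 100% = wells lacking PAFAH1B3 protein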
The depositor's hits bear a star; nt = no result given.

SMILES	PAFAH2 inh	PREPL inhibitor	pPAFAH FP inh	Apaf1 inhib	PAFAH1B2 inh	PAFAH1B3 inh	Apaf-1 inh conf2	Rh110 quench	others
CCOP(=O)(Cc1cc(C#N)oc1C)OCC	-2	3	-4	0	-1	6	nt	nt
COC(=O)C1=C(c2c(C)noc2C)C[C@@H]2CC[C@H]1N2C(=O)NC1Cc2ccccc2C1	7	11	-1	4	-3	-2	nt	nt
CCCCCCC(Cl)(Cn1ccnc1)c1ccccc1 (configuration not stated)	3	-29	9	10	-1	4	nt	nt
CC(C)CCOC(=O)c1c(N)n(CC2CCCO2)c2nc3ccccc3nc12 (configuration not stated)	0	4	5	24	2	15	nt	nt
COC(=O)C(O)(c1c(C)[nH]n(-c2ccccc2)c1=O)C(F)(F)F (configuration not stated)	1	-3	0	79*	7	5	52*	-7	Apaf1 inh interf=>100
COC(=O)c1nc(-c2ccc3c(n2)C(=O)C(N)=C(OC)C3=O)c(N)c(-c2ccc(OC)c(OC)c2O)c1C	22	4	12	89*	23	70*	100*	3	Apaf1 inh interf=>100;PAFAH1B3 confirm=67*
CC(C)OCCCNC(=O)c1c(N)n(CC2CCCO2)c2nc3ccccc3nc12 (configuration not stated)	28	15	12	94*	26*	55*	30	17
COC(=O)C1=C(c2cccc(OCc3ccccc3)c2)C[C@@H]2CC[C@H]1N2C(=O)NCc1ccccc1C(F)(F)F	-8	10	-1	28	-1	1	nt	nt
CCCC[N+]1(C)[C@@H]2CC(OC(=O)[C@H](CO)c3ccccc3)C[C@H]1[C@@H]1O[C@@H]12 (some centres not stated)	-6	-6	3	-7	-1	-1	nt	nt
CCCCNC(=O)c1c(N)n(Cc2ccc3c(c2)OCO3)c2nc3ccccc3nc12	1	-1	7	95*	-4	25	31	5
CCCCn1c(N)c(C(=O)NCc2cccs2)c2nc3ccccc3nc21	1	17	12	85*	-8	-1	24	9
COc1ccc(Cn2c(N)c(C(=O)NCc3ccco3)c3nc4ccccc4nc32)cc1	-3	13	-4	67*	-2	-5	20	9
CCCCCn1c(N)c(C(=O)NCc2cccs2)c2nc3ccccc3nc21	nt	8	4	70*	nt	nt	41*	8	Apaf1 inh interf=>100
C#CC[N+]1(C)C2CCC1CC(O)C2 (configuration not stated)	-6	9	-10	7	1	2	nt	nt
COC(=O)C1=C(c2ccc(-c3ccccc3)c(F)c2)C[C@@H]2CC[C@H]1N2C(=O)NCCCOC(C)C	8	-29	13	27	4	1	nt	nt
O=C(Nc1ccc2ccccc2c1)N1C[C@H]2C[C@@H](C1)c1cccc(=O)n1C2	-3	-5	1	-3	1	5	nt	nt
Nc1c(C(=O)NCc2ccco2)c2nc3ccccc3nc2n1Cc1ccccc1	5	8	9	23	-2	2	nt	nt
O=c1c2ccccc2nc(-c2cccs2)n1-c1ccccc1	-6	-6	-3	14	4	0	nt	nt
Nc1cc2nc3ccccc3nc2cc1N	10	28	18	62*	22	23	51*	-9	Apaf1 inh interf=>100
O=C1NC(=O)N(CCC2=CCCCC2)C(=O)/C1=C\c1cccs1	55*	-4	4	11	9	6	nt	nt	PAFAH2 FP conf=46*
CN1C(=O)NC(=O)[C@]2(Cc3ccccc3N3CCN(c4ccccc4)CC32)C1=O (some centres not stated)	6	17	15	4	-3	6	nt	nt
Cc1ccc2nc(N3CCC(C(=O)N4CCC5(CC4)OCCO5)CC3)sc2c1	2	15	11	-2	3	9	nt	nt
CCCCn1c(NS(=O)(=O)c2ccc(C)cc2)c(C(=O)OCC)c2nc3ccccc3nc21	7	11	11	90*	6	40*	27	7	PAFAH1B3 confirm=7
COc1ccc(-n2c(/C=C/c3ccc(O)cc3)nc3ccccc3c2=O)cc1	-1	6	10	0	0	11	nt	nt
O=P(NS(=O)(=O)c1ccccc1)(Oc1ccccc1)Oc1ccccc1	5	7	-1	-2	23	7	nt	nt
SMILES	PAFAH2 inh	PREPL inhibitor	pPAFAH FP inh	Apaf1 inhib	PAFAH1B2 inh	PAFAH1B3 inh	Apaf-1 inh conf2	Rh110 quench	others
CCCCn1c(N)c(C(=O)OCC2CCCO2)c2nc3ccccc3nc21 (configuration not stated)	-5	21	6	27	2	15	nt	nt
Nc1c(C(=O)NCCCc2ccccc2)c2nc3ccccc3nc2n1Cc1cccs1	-14	8	-1	84*	-1	-1	35	10
CCCNC(=O)c1c(N)n(CC2CCCO2)c2nc3ccccc3nc12 (configuration not stated)	-1	12	14	93*	8	27*	44*	8	Apaf1 inh interf=>100;PAFAH1B3 confirm=12
CCCCn1c(NC(=O)c2ccco2)c(C(=O)OCC)c2nc3ccccc3nc21	17	6	2	83*	25*	54*	80*	1	Apaf1 inh interf=>100
COC(=O)C(O)(c1c[nH]c2ccccc12)C(F)(F)F (configuration not stated)	-12	-4	5	14	4	-4	nt	nt
Cc1ccc(/C=C2\C(=O)NC(=O)N(CC3CCCO3)C2=O)s1 (configuration not stated)	33*	8	0	0	5	2	nt	nt	PAFAH2 FP conf=8
COc1cc2c(cc1O)C[C@H]1NCCc3cc4c(c-2c31)OCO4	9	7	25*	71*	10	18	36	1
COC(=O)CC1=C(C(=O)OC)C2(C(=O)N(C)c3ccccc32)C(C#N)=C(N)O1 (configuration not stated)	-6	-2	1	5	4	-4	nt	nt
COC(=O)C1=C(c2ccc(OCc3ccccc3)cc2)C[C@@H]2CC[C@H]1N2C(=O)NC1CCN(Cc2ccccc2)CC1	-5	30	11	58*	-5	3	23	10
CCn1nc(/C=C/c2ccccc2)nc2c(=O)n(C)c(=O)nc1-2	nt	nt	nt	99*	nt	nt	100*	9	Apaf1 inh interf=>100
CC(C)[C@H](NC(=O)N1C[C@H]2C[C@@H](C1)c1cccc(=O)n1C2)C(=O)Nc1ccccc1F	4	1	-4	-8	4	9	nt	nt
